The text below walks through data of ChEMBL document CHEMBL1138477, “8-(4-Methoxyphenyl)pyrazolo[1,5-a]-1,3,5-triazines: selective and centrally active corticotropin-releasing factor receptor-1 (CRF1) antagonists” (J Med Chem, 2009).

The bioavailability is the share of a dose that reaches the circulation, judged against a reference dose that is usually intravenous. The term Cmax denotes the maximum level reached in the sampled fluid or tissue. The clearance is the volume of plasma or blood freed of the substance per unit of time. By Tmax is commonly meant the time at which the peak concentration occurs.

Data set [1] relates to Rattus norvegicus. The experiment in a line: Anxiolytic-like activity in Sprague-Dawley rat assessed as decrease in latency to exit dark chamber at 30 mg/kg, po measured after 1 hr by defensive withdrawal test relative to control. The class given is functional. Also noted: scale not given: the % may be the effect or the level left. In a few lines:
(§1)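 Male Sprague-Dawley rats (180-300 g), individually housed; open field with cylindrical dark chamber; oral dosing in 0.25% Methocel 1 h before a 15 min session scored blind via video; latency to place all four paws in open field recorded, maximum 900 s; test doses 1.0, 3.0, 10, 30 mg/kg; positive control at 10 mg/kg; n = 12/dose; Kruskal-Wallis then Mann-Whitney U.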

The subject of data set [2] is Rattus norvegicus. The data set can be described thus: Ex vivo receptor occupancy of CRF1 receptor in Sprague-Dawley rat brain at 10 mg/kg, po by [125I]sauvagine binding and autoradiography relative to control. In kind it is functional. In a few lines: (§2)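 Sprague-Dawley rats dosed po at 0.3, 1, 3, 10, 30 mg/kg in the defensive-withdrawal vehicle and protocol; brains removed, sectioned, frozen at -80 °C, then ex vivo binding gave occupancy relative to vehicle-treated rats; mean ± SEM.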

Data set [3] can be described thus: Elimination half life in female Sprague-Dawley CD rat at 1 mg/kg, iv. The class given is ADME, organism-based. Also on record: dose 1 mg/kg, route intravenous. The settings on record: in vivo, read-out: beta t1/2 (converted). In a few lines:
(§3)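 Sprague-Dawley CD rats: 1 mg/kg iv bolus in 20% ethanol/saline (apparent pH 3.4) to 3 males and 3 females; 5 mg/kg po in 0.5% methylcellulose with 1% Tween-80 to 3 males. Jugular blood into EDTA, predose to 32 h. Free base quantified by LC/MS after solid-phase extraction (range 5-5000 nM); noncompartmental analysis; F relative to iv.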

Data set [4] deals with Rattus norvegicus. The data set can be described thus: Ex vivo receptor occupancy of CRF1 receptor in po dosed Sprague-Dawley rat brain by [125I]sauvagine binding and autoradiography relative to control. The class given is functional. As to conditions: read-out: MED. In a few lines:
as §2

In data set [5] the test system is Rattus norvegicus. The experiment in a line: Anxiolytic-like activity in Sprague-Dawley rat assessed as decrease in latency to exit dark chamber at 3 mg/kg, po measured after 1 hr by defensive withdrawal test relative to control. The class given is functional. Also on record: scale not given: the % may be the effect or the level left. In a few lines: as §1
In data set [6] the test system is Rattus norvegicus. The data set can be described thus: Anxiolytic-like activity in Sprague-Dawley rat assessed as increase in time spent in open arms at 30 mg/kg, po measured after 1 hr by elevated plus maze test. Also noted: dose 30 mg/kg. The class given is functional, organism-based. In a few lines:
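Group-housed male Sprague-Dawley rats (180-300 g) dosed po in 0.25% Methocel 1 h before elevated plus maze; arm entry defined as all four paws in arm; percent time in open arms scored; test doses 1.0, 3.0, 10, 30 mg/kg; positive control at 18 mg/kg; n = 13-15/dose; mean ± SEM, ANOVA then Fisher's LSD.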

For data set [7], the system named is Rattus norvegicus. The data set can be described thus: Anxiolytic-like activity in Sprague-Dawley rat assessed as decrease in latency to exit dark chamber at 10 mg/kg, po measured after 1 hr by defensive withdrawal test relative to control. Also noted: scale not given: the % may be the effect or the level left. In kind it is functional. In a few lines: as §1

The nature of data set [8]: Oral bioavailability in Beagle dog at 5 mg/kg. In kind it is ADME, organism-based, Canis lupus familiaris. As to conditions: in vivo. In a few lines:
(§4)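 Male beagle dogs (8.0-11.0 kg) dosed iv or po (5 mg/kg oral suspension in 0.5% methylcellulose with 1% Tween-80); plasma sampled 0.25-24 h; liquid-liquid extraction with hexane/ether, LC/MS/MS, quantitation limit 1 ng/mL (2.42 nM); noncompartmental parameters as free base.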

The test system of data set [9] is Rattus norvegicus. The data set can be described thus: Ex vivo receptor occupancy of CRF1 receptor in Sprague-Dawley rat brain at 30 mg/kg, po by [125I]sauvagine binding and autoradiography relative to control. The class given is functional. In a few lines: as §2
Data set [10] is described as follows: Cmax in Beagle dog at 5 mg/kg, po. The class given is ADME, organism-based, Canis lupus familiaris. Also noted: dose 5 mg/kg, route oral. As to conditions: in vivo. In a few lines: as §4
Data set [11] in a line: Clearance in Beagle dog at 5 mg/kg, iv. In kind it is ADME, organism-based, Canis lupus familiaris. Also noted: dose 5 mg/kg, route intravenous. The settings on record: in vivo. In a few lines: as §4
Data set [12] is described as follows: Tmax in male Sprague-Dawley CD rat at 5 mg/kg, po. In kind it is ADME, organism-based. Also noted: dose 5 mg/kg, route oral. The settings on record: in vivo. In a few lines:
as §3

Data set [13] in a line: Tmax in Beagle dog at 5 mg/kg, po. In kind it is ADME, organism-based, Canis lupus familiaris. Also noted: dose 5 mg/kg, route oral. The settings on record: in vivo. In a few lines:
as §4

Data set [14] can be described thus: Clearance in female Sprague-Dawley CD rat at 1 mg/kg, iv. The class given is ADME, organism-based. Also noted: dose 1 mg/kg, route intravenous. The settings on record: in vivo. In a few lines: as §3
A short description of data set [15]: Volume of distribution at steady state in female Sprague-Dawley CD rat at 1 mg/kg, iv. In kind it is ADME, organism-based. Also noted: dose 1 mg/kg, route intravenous. As to conditions: in vivo, read-out: Vdss. In a few lines:
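Female Sprague-Dawley CD rats (n = 3) given a single 1 mg/kg iv bolus (free base) in 20% ethanol/physiological saline (apparent pH 3.4). Jugular vein blood taken into EDTA from predose to 32 h. Plasma assayed by solid-phase extraction and LC/MS with an internal standard (range 5–5000 nM). Noncompartmental analysis; mean ± SD.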

The subject of data set [16] is Rattus norvegicus. The data set can be described thus: Ex vivo receptor occupancy of CRF1 receptor in Sprague-Dawley rat brain at 3 mg/kg, po by [125I]sauvagine binding and autoradiography relative to control. The class given is functional. In a few lines: as §2
Data set [17] deals with Rattus norvegicus. The data set can be described thus: Toxicity in Sprague-Dawley rat assessed as total distance traveled at 30 mg/kg, po after 1 hr by open-field locomotor activity test. The class given is organism-based. Also on record: dose 30 mg/kg, route oral. As to conditions: in vivo. In a few lines:
(§5)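 Male Sprague-Dawley rats received a single oral gavage dose of 30 mg/kg (free base weight) in 0.5% methocel–Tween-80 (99:1) or vehicle alone. Behaviour was assessed 1 h postdose, as time on the rotorod in seconds for the rotorod test and total distance travelled in cm for open-field locomotor activity. Values are mean ± SEM, n = 8 per group.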

In data set [18] the test system is Rattus norvegicus. The data set can be described thus: Hepatic blood flow in iv dosed male Sprague-Dawley CD rat. The class given is ADME, organism-based, Liver. The settings on record: in vivo.
Data set [19] relates to Rattus norvegicus. The experiment in a line: Ex vivo receptor occupancy of CRF1 receptor in Sprague-Dawley rat brain at 0.3 mg/kg, po by [125I]sauvagine binding and autoradiography relative to control. In kind it is functional. In a few lines: as §2
The nature of data set [20]: Elimination half life in male Sprague-Dawley CD rat at 1 mg/kg, iv. In kind it is ADME, organism-based. The settings on record: in vivo, read-out: beta t1/2 (converted). Also noted: dose 1 mg/kg, route intravenous. In a few lines: as §3
Data set [21] can be described thus: Elimination half life in Beagle dog at 5 mg/kg, iv. In kind it is ADME, organism-based, Canis lupus familiaris. Also on record: dose 5 mg/kg, route intravenous. The settings on record: in vivo, read-out: beta t1/2 (converted). In a few lines:
as §4

Data set [22] in a line: Volume of distribution at steady state in Beagle dog at 5 mg/kg, iv. In kind it is ADME, organism-based, Canis lupus familiaris. Also noted: dose 5 mg/kg, route intravenous. As to conditions: in vivo, read-out: Vdss. In a few lines:
(§6)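 Male beagle dogs (8.0-11.0 kg) dosed intravenously. Plasma sampled at 0.25, 0.5, 1, 2, 4, 6, 8, 12 and 24 h after dosing. Liquid–liquid extraction in hexane/ether, then LC/MS/MS assay (quantitation limit 1 ng/mL). Concentrations expressed as free base. Parameters obtained by noncompartmental analysis as for rat. Mean ± SD.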

The nature of data set [23]: Clearance in male Sprague-Dawley CD rat at 1 mg/kg, iv. In kind it is ADME, organism-based. Also on record: dose 1 mg/kg, route intravenous. The settings on record: in vivo. In a few lines: as §3
A short description of data set [24]: Oral bioavailability in male Sprague-Dawley CD rat at 5 mg/kg relative to 1 mg/kg, iv dose. The class given is ADME, organism-based. The settings on record: in vivo. In a few lines: as §3
The subject of data set [25] is Rattus norvegicus. The data set can be described thus: Hepatic blood flow in iv dosed female Sprague-Dawley CD rat. The class given is ADME, organism-based, Liver. The settings on record: in vivo.
For data set [26], the system named is Rattus norvegicus. The experiment in a line: Ex vivo receptor occupancy of CRF1 receptor in Sprague-Dawley rat brain at 1 mg/kg, po by [125I]sauvagine binding and autoradiography relative to control. The class given is functional. In a few lines:
as §2

Data set [27] concerns Rattus norvegicus. The data set can be described thus: Toxicity in Sprague-Dawley rat assessed as time spent on rotarod at 30 mg/kg, po after 1 hr by rotarod test. In kind it is organism-based. Also noted: dose 30 mg/kg, route oral. As to conditions: in vivo. In a few lines:
as §5
For orientation: In the rotarod test animals must keep their balance on a rotating rod.

Data set [28] is described as follows: Oral bioavailability in Beagle dog at 20 mg/kg. The settings on record: in vivo. The class given is ADME, organism-based, Canis lupus familiaris.
The nature of data set [29]: Cmax in Beagle dog at 20 mg/kg, po. The settings on record: in vivo. The class given is ADME, organism-based, Canis lupus familiaris. Also on record: dose 20 mg/kg, route oral.
Data set [30] in a line: Elimination half life in Beagle dog at 1 mg/kg, iv. The class given is ADME, organism-based, Canis lupus familiaris. Also on record: dose 1 mg/kg, route intravenous. The settings on record: in vivo, read-out: beta t1/2 (converted). In a few lines: as §4
Data set [31] is described as follows: Volume of distribution at steady state in Beagle dog at 1 mg/kg, iv. In kind it is ADME, organism-based, Canis lupus familiaris. Also noted: dose 1 mg/kg, route intravenous. The settings on record: in vivo, read-out: Vdss. In a few lines:
as §6

Data set [32] can be described thus: Clearance in Beagle dog at 1 mg/kg, iv. In kind it is ADME, organism-based, Canis lupus familiaris. Also on record: dose 1 mg/kg, route intravenous. The settings on record: in vivo. In a few lines: as §4
Data set [33] in a line: Tmax in Beagle dog at 20 mg/kg, po. Also on record: dose 20 mg/kg, route oral. In kind it is ADME, organism-based, Canis lupus familiaris. The settings on record: in vivo.

Molecules are shown by their SMILES. Active and inactive are the calls of the source.

Take `COCCN(CCOC)c1nc(C)nc2c(-c3ccc(OC)cc3C)c(C)nn12`: the Activity in the data set on Rattus norvegicus [1] came out at 59%; with Rattus norvegicus [2], 60%; in the data set with Rattus norvegicus [5] it was 62%; in the data set on Rattus norvegicus [7], 73%; with Rattus norvegicus [9] it was 82%; in the data set with Rattus norvegicus [16], 48%. The Activity with Rattus norvegicus [17] is listed as 4986 cm; in the data set with Rattus norvegicus [19] it was 12%; in the data set with Rattus norvegicus [26], 17%. Also, the half-life is 11.9 h in [3], 9.7 h in data set [20] and 27.3 h in [21]. The minimal effective dose in the data set on Rattus norvegicus [4] amounted to 3 mg/kg. In the data set on Rattus norvegicus [6], the result was Active. Besides, the bioavailability stood at 34% in data set [8] and 51% in data set [24]. The maximum concentration (Cmax) in [10] amounted to 2380 nM. Further, the clearance was 20 mL/min/kg in [11], 14.5 mL/min/kg in data set [14] and 20 mL/min/kg in data set [23]. The Tmax in [12] and in data set [13] was 0.5 h in each case. For the same compound, the Vd turned out to be 12.2 L/kg in data set [15] and 18.4 L/kg in [22]. Also, the QH in the data set with Rattus norvegicus [18] and with Rattus norvegicus [25] was 55 mL/min/kg throughout. For the same compound, the Time with Rattus norvegicus [27] is listed as 158 s.

Compound `COCCN(CCOC)c1nc(C)nc2c(-c3cc(C)c(OC)cc3C)c(C)nn12` came in with a bioavailability in data set [8] of 48%. Further, the maximum concentration (Cmax) in [10] was determined as 1220 nM. This compound had a clearance in data set [11] of 11 mL/min/kg. Moreover, the Tmax in data set [13] was determined as 0.8 h. Besides, in [21], the half-life was 40.2 h. Also, in data set [22], the Vd worked out at 23.7 L/kg.

`CC[C@@H](C)Nc1nc(C)nc2c(-c3c(C)cc(OC)cc3OC)c(C)nn12` returned a bioavailability in data set [28] of 4.7%. The compound further returned a Cmax in data set [29] of 1940 nM. Besides, the half-life in [30] is 33.3 h. The Vd in data set [31] was found to be 14.8 L/kg. Also, the clearance in data set [32] is 10 mL/min/kg. Also, in [33], the Tmax amounted to 4 h.
